Bioassay records as filed in PubChem BioAssay.
This is a sample that favours compounds with a hit; in the whole collection about 1.6% have one here.
PKA-R2B act – activators of PKA-R2B holoenzyme, primary screen, biochemical, fluorescence polarization, Cy5-IP20, human; cAMP-dependent protein kinase catalytic subunit beta (Homo sapiens) + cAMP-dependent …; PKA-R2B holoenzyme dissociation; R2B truncated from residue 108, S112A mutant; 0% DMSO only, 100% 113 µM cGMP; activation, % at 11.4 µM; 0.079% of 340,000 active; AID 504700, 2011;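 active means activation above a cutoff set at the mean over all compounds plus 3 SD, cut at about 18% in these data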;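 further: higher means more holoenzyme dissociation and a rise in polarization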
Target sequence (P31323 whole entry, looked up, other chains not shown, the tested form may be a part): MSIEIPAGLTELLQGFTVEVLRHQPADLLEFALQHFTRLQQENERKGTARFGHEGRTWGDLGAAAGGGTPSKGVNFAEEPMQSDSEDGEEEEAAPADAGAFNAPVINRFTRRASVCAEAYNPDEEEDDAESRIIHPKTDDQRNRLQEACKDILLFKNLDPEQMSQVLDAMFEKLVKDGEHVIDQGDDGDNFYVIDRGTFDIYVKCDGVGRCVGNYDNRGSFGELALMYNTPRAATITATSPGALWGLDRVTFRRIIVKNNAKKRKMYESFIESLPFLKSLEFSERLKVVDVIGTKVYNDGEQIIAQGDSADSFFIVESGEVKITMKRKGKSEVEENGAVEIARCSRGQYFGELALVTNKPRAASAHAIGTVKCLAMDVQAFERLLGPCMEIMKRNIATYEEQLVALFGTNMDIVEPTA
NR2E3 ag-1 – NR2E3 agonists in two-hybrid cells, primary screen, cell-based, luminescence, CHO-S, Gal4-NCOR/VP16-NR2E3. Photoreceptor-specific nuclear receptor (Homo sapiens), Q9Y5X4. luciferase. inhibition of corepressor binding, % at 3.98 µM. 0.35% of 360,000 active;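 active means inhibition above the mean of all tested compounds plus 3 SD, cut at about 70% in these data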;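 further: 0% = DMSO with NR2E3 transfected cells and 100% = cells lacking NR2E3 construct; higher means lower luciferase signal from less NR2E3 corepressor binding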
PKA-R1A activ – activators of PKA-R1A holoenzyme, primary screen, biochemical, fluorescence polarization, Cy5-IP20, bovine R1A, mouse PKAc. PKA-R1A dissociation; scaled: DMSO 0%, 113 µM cGMP 100%. 0.083% of 340,000 active. cAMP-dependent protein kinase type I-alpha regulatory subunit (Bos taurus) + …. AID 504707, 2011. activation, % at 11.4 µM;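 active means percent activation above the mean of all tested compounds plus 3 SD, cut at about 19% in these data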;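 further: higher means more PKAc released from R1A so a rise in polarization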
Rev-erbA mod – modulators of Rev-erb alpha DNA binding, primary screen, biochemical, FITC-DNA, fluorescence polarization, uHTS | Rev-erbα–FITC-DNA binding, 90 min | activity, % at 10 µM | 0.79% of 370,000 active;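 active means activity above about 14%, limit read from the data; passing the limit was not always enough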;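 further: 0% = DMSO wells with 35 nM protein and 100% = DMSO wells with 750 nM protein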
PG9 Ab binder – binders of HIV-1 gp120 antibody PG9, primary screen, biochemical, TR-FRET | HIV-1 gp120 / PG9 antibody interaction | TR-FRET gp120-PG9 antibody binding | inhibition, % at 6.7 µM | 0.43% of 360,000 active | AID 624416, 2012; in the data active means inhibition above about 8.5%
NR2E3 ag-2 – inhibitors of NR2E3-RetCOR corepressor binding, primary screen, NR2E3 agonist project, biochemical, TR-FRET, GST-NR2E3, biotin-RetCOR. Photoreceptor-specific nuclear receptor (Homo sapiens), Q9Y5X4. 1536-well. inhibition of corepressor binding, % at 4.78 µM. 0.12% of 320,000 active;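 active means percent inhibition above the cutoff of mean plus 3 SD of all tested compounds, set per screening campaign, cut at about 20% in these data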;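 further: 0% = DMSO wells and 100% = biotin wells as full block of FRET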
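Test system: GST-NR2E3 and biotin-RetCOR proteins | Quantity: 1.35 nM GST-tagged NR2E3 final | Medium: Tris pH 7.5 | Also added: 7 nM biotin-RetCOR | Dosing: Compound at 4.8 µM, single dose | Timing: 5 h at 4 °C | Detection: Time-resolved FRET | Read-out basis: Percent inhibition | Benchmarks: Biotin wells as high control, 0.6% DMSO wells as low control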
NR2E3 ag conf – NR2E3 agonist confirmation in cells, cell-based, luminescence, CHO-S two-hybrid; inhibition, % at 3.98 µM; CHO-S mammalian two-hybrid NR2E3-NCOR, luciferase luminescence; shares compounds with NR2E3 ag-1; 51% of 2,300 active;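 active means average inhibition above a cutoff equal to the mean inhibition of all tested compounds plus one SD, cut at about 70% in these data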;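 further: 0% = DMSO in NR2E3 cells and 100% = DMSO in cells lacking NR2E3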
GAL4-VP16 luc – GAL4-VP16 reporter modulators, confirmation, counter-screen for NR2E3 agonist project, cell-based, luminescence, CHO-S, high throughput; inhibition, % at 3.98 µM; 29% of 2,300 active; CHO-S GAL4-VP16 luciferase reporter; shares compounds with NR2E3 ag-1;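 active means mean inhibition above a cutoff equal to the average over all tested compounds plus one standard deviation, cut at about 70% in these data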;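 further: luciferase from a UAS reporter driven by GAL4-VP16 transactivation; 0% = DMSO with VP16-transfected cells and 100% = DMSO with cells lacking VP16; higher means less reporter light so more repression of VP16 activity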
The depositor's hits bear a star; / = no result given.

SMILES | PKA-R2B act | NR2E3 ag-1 | PKA-R1A activ | Rev-erbA mod | PG9 Ab binder | NR2E3 ag-2 | NR2E3 ag conf | GAL4-VP16 luc
COC(=O)c1ccc(S(=O)(=O)N2CCC(NC(=O)Cc3ccccc3)CC2)cc1 | / | / | / | 1 | / | / | / | /
COc1cccc(CN(C)C(=O)c2cccc(S(=O)(=O)N3CCN(c4ccc(F)cc4)CC3)c2)c1OC | 2 | 64 | 4 | -6 | -1 | 4 | 79* | 69
Cc1nc2ccc(S(=O)(=O)Nc3cccc(-c4nc5cccnc5s4)c3)cc2s1 | 7 | 71* | -7 | 2 | 2 | 6 | 76* | 45
COCC(=O)N1CC[C@H]2[C@@H]1c1cc(-c3cccc(OC)c3)ccc1N(C)[C@H]2CO | / | / | / | 0 | / | / | / | /
Cc1c(C(=O)N2CCN(Cc3ccc4c(c3)OCO4)CC2)sc2ncnc(N3CCN(c4ccccc4)CC3)c12 | -9 | -6 | -8 | 14 | -1 | 1 | / | /
COc1ccc(N2C(=O)c3n[nH]c(C)c3C2c2ccccc2)cc1 (configuration not stated) | / | / | / | 0 | 2 | / | / | /
Cc1cc(/C=N/n2cnnc2)c(C)n1-c1ccc(OCc2ccc(F)cc2)cc1 | -13 | 48 | -9 | -5 | 1 | 1 | 96* | 85*
COc1ccccc1NC(=S)NN=C(C)c1ccccn1 | -5 | 78* | -5 | -4 | -1 | / | -26 | -1
O=C(c1cc(COc2c(F)cccc2F)on1)N1CCC(c2ccncc2)CC1 | 1 | 62 | -1 | -3 | 0 | 2 | 83* | 73*
CCOc1ccc(NS(=O)(=O)c2ccc(C(=O)N3CCCC(C)C3)cc2)cc1 (configuration not stated) | 4 | 55 | -12 | -6 | 2 | 0 | 74* | 69
Cc1ccc2nc(N3C(=O)CNC3=S)sc2c1 | / | 49 | / | 5 | -3 | 5 | -172 | -190
CCCCc1nnc(NC(=O)CSc2nc(O)c(-c3ccccc3)c(=O)[nH]2)s1 | 13 | 1 | -1 | -6 | -2 | 3 | / | /
c1ccc(C(Cc2nc(-c3ccncc3)no2)c2ccccc2)cc1 | -2 | 64 | -9 | 10 | -1 | -2 | 75* | 56
CCC(C)NS(=O)(=O)c1ccc(S(=O)(=O)N2CCCC3(CCCCC3)C2)cc1 (configuration not stated) | -2 | 85* | -10 | 9 | 1 | -5 | 89* | 73*
COc1cccc(/C=C/C(=O)OCC(=O)NCCC2=CCCCC2)c1OC | -5 | 3 | -21 | 3 | -1 | / | / | /
CCOc1ccc(OCCSc2nc3ccccc3[nH]2)cc1 | 0 | 10 | 7 | -6 | 0 | 1 | / | /
O=C(C1CCC1)N1CCc2cc(S(=O)(=O)NCCN3CCN(c4ccccc4F)CC3)ccc21 | -1 | 61 | -6 | -4 | -4 | 6 | 70 | 55
COc1cc(SC)ccc1C(=O)Nc1ccc(C)cc1 | -5 | -146 | -4 | 0 | -3 | 0 | / | /
CCCC(=O)N1CCN(c2ccc(NC(=O)c3ccc([N+](=O)[O-])o3)cc2)CC1 | 2 | 51 | -2 | 3 | -4 | / | 14 | 12
CN(C(=O)CSc1cc(C(=O)c2nccn2C)c2ccccc2n1)c1ccccc1 | -13 | 81* | -6 | 4 | -1 | -1 | 78* | 61
COC(C(=O)C(O)C(C)O)C1Cc2cc3cc(OC4CC(OC5CC(O)C(O)C(C)O5)C(O)C(C)O4)c(C)c(O)c3c(O)c2C(=O)C1OC1CC(OC2CC(OC3CC(O)C(OC)C(C)O3)C(O)C(C)O2)C(O)C(C)O1 (configuration not stated) | -1 | 96* | -5 | 1 | -10 | / | 93* | 75*
N#C/C(=N\Nc1ccc(Cl)c(Cl)c1)C(=O)C1CC1 | / | 80* | / | 4 | 1 | 7 | 100* | 55
Cc1ccccc1CN1CCCCC(NC(=O)c2ccc(-c3ccccc3)cc2)C1=O (configuration not stated) | / | / | / | -5 | / | / | / | /
CC(=NNC(=S)Nc1cccc(C)c1)c1ccccn1 | -10 | 67 | -6 | 5 | 0 | / | -63 | -22
Cc1nn(Cc2ccc(Cl)c(Cl)c2)c(C)c1NC(=O)c1cc(-c2ccco2)on1 | -8 | 51 | -8 | -3 | 0 | 2 | 79* | 66
SMILES | PKA-R2B act | NR2E3 ag-1 | PKA-R1A activ | Rev-erbA mod | PG9 Ab binder | NR2E3 ag-2 | NR2E3 ag conf | GAL4-VP16 luc
O=C1CCC[C@H]2C[C@H](NCc3ccccc3Cl)CC[C@]23CCCN13 | / | / | / | 2 | / | / | / | /
CCOc1ccc(NS(=O)(=O)c2ccc(C(=O)N3CCCCCC3)cc2)cc1 | 5 | 73* | -4 | -2 | 2 | -4 | 23 | 47
CC(C)(C)NCC(O)COc1cccc2c1CCCC2=O (configuration not stated) | / | / | / | 8 | / | / | / | /
CC(=O)OCCCN1CCC2(CCCCC2)C1=O | / | / | / | -4 | / | / | / | /
Cc1nc2ccc(NS(=O)(=O)c3c(C)c(C)cc(C)c3C)cc2s1 | -1 | 10 | -6 | 2 | -1 | 3 | / | /
COc1cc(NC(C)=O)ccc1-c1cc2ccccc2oc1=O | 3 | -23 | 1 | -8 | 0 | 1 | / | /
COCc1[nH]nc2c1C(c1ccc(C)cc1)N(Cc1ccccc1)C2=O (configuration not stated) | / | / | / | -3 | -1 | / | / | /
Cc1ccc2cc(F)c(F)c(F)c2n1 | / | -7 | / | 0 | 0 | / | / | /
CN(C(=O)C(C)(C)C)c1ccc(OCC(=O)N2CCc3ccccc3C2)cc1 | -5 | 76* | 6 | -5 | 0 | -4 | 62 | 63
COCc1cn(-c2ccc3c(c2)[C@]2(CC(=O)N(C)C2c2ccccc2)C(=O)N3CC(C)C)nn1 (some centres not stated) | / | / | / | -4 | / | / | / | /
CCn1c2ccccc2c2cc(C=NNC(=O)c3cc(-c4ccc(OC)cc4)n[nH]3)ccc21 | / | / | / | -7 | / | / | / | /
Cc1nn(-c2ccccc2)c2sc(C(=O)NCCc3ccccc3)cc12 | / | / | / | -1 | / | / | / | /
COc1ccc(NS(=O)(=O)c2cccc(C(=O)N3CCCCCC3)c2)cc1 | 1 | -1 | 3 | -5 | 0 | -2 | / | /
